# Out of some 2,300 compounds screened, about 25 (1%) were called active.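 The calls were made as follows: active = mean inhibition over three replicate wells above the hit threshold derived in the earlier primary screen (cut at about 45% in these data); inactive = the rest.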 The full list was thinned out, with actives kept by preference.
# Tested on: Hepatitis C virus core protein (core106 dimerization)
# Assay: blockers of core106 self-association – biochemical, TR-FRET, triplicate, confirmation (AID 2152);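 also: 0% = DMSO wells and 100% = unlabelled core106 competitor control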
# Conditions: TR-FRET GST-/Flag-core106 dimerization, HTRF; at 5 µM; hits give high values
# How it was run: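 Test system: GST- and Flag-tagged HCV core106 peptides, dimerization via antibody TR-FRET | Medium: HEPES/KF buffer, pH 7.45 | Also added: Eu(K)-anti-GST plus XL665-anti-FLAG antibodies | Times: 4 h incubation, 22.5 °C | Signal: TR-FRET, excitation 340 nm, emission 671 and 617 nm | Evaluation: Percent inhibition from emission ratio | Replication: Triplicate wells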
row,SMILES,inhibition
1,COc1ccccc1C(=O)Nc1ccc2c(c1)CC1(C(=O)N(C)C(=O)N(C)C1=O)C1CCCN21 (stereo not given),7.78% (inactive)
2,Cn1cccc1/C=C1/C(=O)NC(=S)N(Cc2ccc(F)cc2)C1=O,64.5% (active)
3,Cc1ccccc1-n1c(CNc2ccccc2)nc2ccccc2c1=O,-1.12% (inactive)
4,O=C1NC(=O)N(Cc2ccc(F)cc2)C(=O)/C1=C\c1ccc(N2CCCC2)cc1,4.49% (inactive)
5,CCOc1cccc(N2C(=O)/C(=C/c3ccco3)C(=O)NC2=S)c1,10.6% (inactive)
6,COC(=O)[C@@H]1[C@@H](C(=O)OC)C2(c3ccccc3-c3ccccc32)N(c2ccc(Cl)cc2)N1C#N,8.69% (inactive)
7,Cc1ccccc1N1C(=O)/C(=C/c2ccco2)C(=O)NC1=S,66.3% (active)
8,Cc1ccc(N2C(=O)/C(=C/c3ccc(CN(CCC#N)S(C)(=O)=O)o3)C(=O)NC2=S)cc1C,-8.42% (inactive)
9,CN1C(=O)/C(=C/c2cccn2-c2ccc3ccccc3c2)C(=O)NC1=S,9.68% (inactive)
10,CCN1C(=O)/C(=C/c2ccc3c(c2)CCN3CCCCl)C(=O)NC1=S,15.4% (inactive)

# — PubChem BioAssay AID2152 (The Scripps Research Institute Molecular Screening Center, 2009)
